Broadly, the ED50 is the dose that gives a 50% effect, or the effect in half of the subjects. What is called Ki is the dissociation constant of the complex between target and ligand, obtained from inhibition or displacement.

The target of assay [1] is Delta-type opioid receptor (Homo sapiens) (UniProt P41143). In words: Displacement of [3H]diprenorphine from human DOR expressed in CHO cell membranes incubated for 60 mins liquid scintillation counting assay. Conditions: Cell membrane, filed as agonist. In outline: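 Membranes from CHO cells expressing human DOR (15–20 μg) in 50 mM Tris-HCl, pH 7.4, were incubated with 0.2 nM [3H]diprenorphine and varied test concentrations for 60 min at 25 °C. Nonspecific binding was set with 1–10 μM unlabeled diprenorphine. Samples were GF/C filtered and scintillation counted.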
(In a radioligand displacement assay an active substance lowers the binding of a labelled ligand.)

Assay [2] concerns Mus musculus. Kind of assay: Antinociceptive activity in sc dosed CD1 mouse assessed as inhibition of the writhing response after 30 mins post dose by acetic acid-induced writhing assay. The assay is classed as functional. As to conditions: 0.5 h.
For assay [3], the target named is Kappa-type opioid receptor (Cavia porcellus, UniProt P41144). In words: Displacement of [3H]U69,593 from kappa opioid receptor in guinea-pig brain membranes incubated for 30 mins by liquid scintillation counting method. The format is cell membranes, Membrane. The procedure, abridged:
(§1)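 Guinea-pig brain membranes (0.3–0.5 mg protein) in 50 mM Tris-HCl, pH 7.4, were incubated with 1 nM [3H]U69,593 for 30 min at 30 °C, with 10 μM naloxone defining nonspecific binding. MOR was measured on rat brain membranes with 1 nM [3H]DAMGO for 45 min at 35 °C. Samples were filtered and scintillation counted, and Ki was obtained by Cheng–Prusoff; duplicates, 3–4 experiments.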

Assay [4] deals with Delta-type opioid receptor (Rattus norvegicus, UniProt P33533). Kind of assay: Displacement of [3H][Ile5,6]deltorphin II from delta opioid receptor in rat brain membranes incubated for 45 mins by liquid scintillation counting method. The format is cell membranes, Membrane. In outline: (§2)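 Rat brain membranes (cerebella removed; 0.3–0.5 mg protein) in 50 mM Tris-HCl, pH 7.4, were incubated 45 min at 35 °C with 1 nM [3H]DAMGO (MOR) or 0.5 nM [3H][Ile5,6]deltorphin II (DOR) plus varied test concentrations. Nonspecific binding was set with 10 μM naloxone. Samples were GF/C filtered, washed and scintillation counted. Ki was obtained by Cheng–Prusoff; duplicates, 3–4 experiments.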

For assay [5], the species on record is Rattus norvegicus. In words: Selectivity index, ratio of Ki for displacement of [3H][Ile5,6]deltorphin II from delta opioid receptor in rat brain membranes to Ki for displacement of [3H]DAMGO from mu opioid receptor in rat brain membranes. The assay is classed as cell membranes. The procedure, abridged: as §2
Assay [6] has as its target Mu-type opioid receptor (Rattus norvegicus, UniProt P33535). In words: Displacement of [3H]DAMGO from mu opioid receptor in rat brain membranes incubated for 45 mins by liquid scintillation counting method. The format is cell membranes, Membrane. In outline: as §2
The nature of assay [7]: Selectivity index, ratio of Ki for displacement of [3H]U69,593 from kappa opioid receptor in guinea-pig brain membranes to Ki for displacement of [3H]DAMGO from mu opioid receptor in rat brain membranes. The assay is classed as cell membranes. The procedure, abridged: as §1
Assay [8] has as its target Mu-type opioid receptor (Homo sapiens) (UniProt P35372). Kind of assay: Agonist activity at human MOR expressed in CHO cell membranes incubated for 60 mins scintillation counting assay relative to DAMGO. Conditions: Cell membrane, filed as agonist. The procedure, abridged:
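CHO-hMOR or CHO-hKOR membranes (5–10 μg) were incubated 60 min at 25 °C in HEPES/MgCl2/NaCl buffer, pH 7.4, with 0.05 nM [35S]GTPγS, 10 μM GDP and varied test concentrations. Nonspecific binding was set with 10 μM GTPγS. Samples were filtered and scintillation counted. % stimulation was taken from concentration–response curves relative to the full agonist (DAMGO for MOR, U69,593 for KOR). Duplicates, 3–4 experiments.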

For assay [9], the system named is Mus musculus. Kind of assay: Antinociceptive activity in CD1 mouse assessed as inhibition of the writhing response at 50 ug/kg, sc and co-administered with 1 mg/kg naloxone methiodide and measured after 30 mins post dose by acetic acid-induced writhing assay. The format is functional, organism-based. As to conditions: dose 50.0 µg/kg. In outline:
(§3)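 Male CD1 mice (30–35 g) received the agonist sc in saline (10 μL/g) together with sc naloxone methiodide 1 mg/kg. At 25 min, 0.6% acetic acid was given ip, and writhes were counted over a 10 min observation period (30 min post-dose). Results were expressed as mean writhes versus saline control and agonist-alone groups; n = 6–7 mice per group; ANOVA with Tukey post hoc.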

Assay [10] has as its system Mus musculus. Kind of assay: Antinociceptive activity in CD1 mouse assessed as inhibition of the writhing response at 200 ug/kg, sc and co-administered with 1 mg/kg naloxone methiodide and measured after 30 mins post dose by acetic acid-induced writhing assay. The assay is classed as functional, organism-based. As to conditions: dose 200.0 µg/kg. In outline:
as §3
Background: In writhing tests, fewer writhes than in controls are read as antinociception.

Activity calls are given as the source filed them. No cut-off for these calls is given here.

Sequence of Delta-type opioid receptor (Homo sapiens) (P41143 whole entry): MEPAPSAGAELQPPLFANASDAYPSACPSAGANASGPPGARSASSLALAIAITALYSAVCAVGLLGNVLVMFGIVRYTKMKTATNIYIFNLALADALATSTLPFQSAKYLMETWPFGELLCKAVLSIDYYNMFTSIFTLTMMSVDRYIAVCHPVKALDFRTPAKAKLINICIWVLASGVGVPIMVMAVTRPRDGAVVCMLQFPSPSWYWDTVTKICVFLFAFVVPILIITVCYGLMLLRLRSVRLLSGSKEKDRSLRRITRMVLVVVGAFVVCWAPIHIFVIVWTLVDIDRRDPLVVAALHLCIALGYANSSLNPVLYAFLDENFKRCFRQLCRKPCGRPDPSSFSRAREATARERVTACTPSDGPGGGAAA
Sequence of Kappa-type opioid receptor (P41144 whole entry): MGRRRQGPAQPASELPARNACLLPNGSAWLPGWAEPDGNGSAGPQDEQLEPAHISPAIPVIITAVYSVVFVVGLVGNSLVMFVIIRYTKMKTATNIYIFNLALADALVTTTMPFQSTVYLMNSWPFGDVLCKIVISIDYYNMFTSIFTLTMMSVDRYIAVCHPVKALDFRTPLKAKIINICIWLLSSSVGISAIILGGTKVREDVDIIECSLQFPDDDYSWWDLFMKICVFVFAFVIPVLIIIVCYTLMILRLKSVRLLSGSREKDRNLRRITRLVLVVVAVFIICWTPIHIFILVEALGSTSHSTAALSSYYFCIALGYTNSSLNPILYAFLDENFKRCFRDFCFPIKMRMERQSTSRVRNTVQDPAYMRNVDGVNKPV
Sequence of Delta-type opioid receptor (P33533 whole entry): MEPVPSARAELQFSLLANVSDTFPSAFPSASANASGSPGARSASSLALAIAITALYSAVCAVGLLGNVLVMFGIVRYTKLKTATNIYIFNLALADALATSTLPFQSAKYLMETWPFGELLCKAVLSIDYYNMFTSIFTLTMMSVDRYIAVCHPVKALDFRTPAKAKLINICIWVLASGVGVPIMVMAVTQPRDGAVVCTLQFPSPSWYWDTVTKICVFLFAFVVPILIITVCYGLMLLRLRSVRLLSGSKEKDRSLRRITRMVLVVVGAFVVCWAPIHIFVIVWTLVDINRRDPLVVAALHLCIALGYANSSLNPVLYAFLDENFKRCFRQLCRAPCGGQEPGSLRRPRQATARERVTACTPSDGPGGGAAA
Sequence of Mu-type opioid receptor (P33535 whole entry): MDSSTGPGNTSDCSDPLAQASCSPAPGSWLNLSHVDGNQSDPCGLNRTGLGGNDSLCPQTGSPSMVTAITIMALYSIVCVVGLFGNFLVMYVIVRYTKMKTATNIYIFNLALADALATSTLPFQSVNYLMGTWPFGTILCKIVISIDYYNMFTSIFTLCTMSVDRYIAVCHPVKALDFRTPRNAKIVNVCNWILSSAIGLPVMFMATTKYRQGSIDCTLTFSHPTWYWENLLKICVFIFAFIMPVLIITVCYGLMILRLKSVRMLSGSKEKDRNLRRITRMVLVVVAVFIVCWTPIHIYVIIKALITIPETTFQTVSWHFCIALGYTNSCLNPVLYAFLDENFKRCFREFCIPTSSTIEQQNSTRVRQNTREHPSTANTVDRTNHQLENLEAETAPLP
Sequence of Mu-type opioid receptor (Homo sapiens) (P35372 whole entry): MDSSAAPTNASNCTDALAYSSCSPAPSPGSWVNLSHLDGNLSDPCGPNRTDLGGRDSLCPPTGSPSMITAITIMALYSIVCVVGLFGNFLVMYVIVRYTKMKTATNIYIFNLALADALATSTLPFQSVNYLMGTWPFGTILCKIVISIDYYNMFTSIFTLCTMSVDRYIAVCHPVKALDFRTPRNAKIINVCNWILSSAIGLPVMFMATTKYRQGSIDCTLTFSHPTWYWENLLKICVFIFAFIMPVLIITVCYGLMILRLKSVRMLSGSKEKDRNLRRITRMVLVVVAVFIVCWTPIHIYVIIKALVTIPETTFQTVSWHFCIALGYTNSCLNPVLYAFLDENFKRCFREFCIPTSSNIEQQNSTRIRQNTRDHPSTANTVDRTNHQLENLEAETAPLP

Consider `CO[C@@]12CC[C@H](N[C@@H](C)C(=O)O)[C@@H]3Oc4c(O)ccc5c4[C@@]31CCN(C)[C@@H]2C5`, for which, in assay [1], the outcome was Active. Also, in assay [2], the ED50 amounted to 0.016 mg/kg. This compound also had a Ki in [3] of 142 nM.

As to `CO[C@@]12CC[C@@H](N[C@@H](C)C(=O)O)[C@@H]3Oc4c(O)ccc5c4[C@@]31CCN(C)[C@@H]2C5`, the result in assay [1] was Active. In addition, the Ki was 7.71 nM in assay [4] and 63.7 nM in assay [3].

For the compound `CO[C@@]12CC[C@@H](N[C@@H](Cc3ccccc3)C(=O)O)[C@@H]3Oc4c(O)ccc5c4[C@@]31CCN(C)[C@@H]2C5`, in [1], the outcome was Active. In addition, the Ratio Ki in assay [5] worked out at 0.4; in assay [7], 59. Further, the Ki in assay [6] came to 2.58 nM; in assay [4] it was 1.03 nM; in assay [3], 151 nM.

As for `CC[C@H](N[C@@H]1CC[C@@]2(OC)[C@H]3Cc4ccc(O)c5c4[C@@]2(CCN3C)[C@H]1O5)C(=O)O`, the outcome in assay [1] was Active. Also, the Ratio Ki in assay [5] turned out to be 0.7; in assay [7], 110. This compound gave an Activity in assay [8] of 83%. The result in [9] was inactive.

For the compound `CO[C@@]12CC[C@H](N[C@@H](Cc3ccccc3)C(=O)O)[C@@H]3Oc4c(O)ccc5c4[C@@]31CCN(C)[C@@H]2C5`, in [1], the result was Active. Besides, the figures for the Ratio Ki in assay [5] and in [7] were 3.9 and 30, respectively. Moreover, the results for the Ki in assay [6] and in assay [3] were 0.95 nM and 28.5 nM, respectively.

Turning to `CO[C@@]12CC[C@@H](N[C@H](C(=O)O)C3CCCCC3)[C@@H]3Oc4c(O)ccc5c4[C@@]31CCN(C)[C@@H]2C5`, the result in assay [1] was Active. Further, the results for the Ratio Ki in assay [5] and in [7] were 0.8 and 71, respectively. Moreover, in assay [9], the result was inactive.

For `CO[C@@]12CC[C@@H](N[C@@H](CCCCN)C(=O)O)[C@@H]3Oc4c(O)ccc5c4[C@@]31CCN(C)[C@@H]2C5`, the outcome in assay [1] was Active. Moreover, the Ratio Ki amounted to 6.3 in assay [5] and 64 in assay [7]. In [9], the result was inactive.

In the case of `CO[C@@]12CC[C@@H](NCC(=O)NCC(=O)O)[C@@H]3Oc4c(O)ccc5c4[C@@]31CCN(C)[C@@H]2C5`, the result in assay [1] was Active. Also, the Ratio Ki in assay [5] is 1.6; in [7] it was 44. For the same compound, the outcome in assay [10] was inactive.

For the compound `CO[C@@]12CC[C@@H](N[C@@H](Cc3c[nH]c4ccccc34)C(=O)O)[C@@H]3Oc4c(O)ccc5c4[C@@]31CCN(C)[C@@H]2C5`, the outcome in assay [1] was Active. Also, the Ratio Ki in assay [5] was found to be 1.8; in assay [7] it was 13. Also, the outcome in assay [10] was inactive.

For the origin of these results see ChEMBL document CHEMBL4673223, “Synthesis, Biological, and Structural Explorations of New Zwitterionic Derivatives of 14- O-Methyloxymorphone, as Potent μ/δ Opioid Agonists and Peripherally Selective Antinociceptives” (J Med Chem, 2019).
